These results are taken from ChEMBL document CHEMBL3826951, “Discovery of Benzocycloalkane Derivatives Efficiently Blocking Bacterial Virulence for the Treatment of Methicillin-Resistant S. aureus (MRSA) Infections by Targeting Diapophytoene Desaturase (CrtN)” (J Med Chem, 2016).

As usually defined, the solubility is how much of the substance goes into solution per volume.

The target in data set [1] is T1, 4,4'-diapophytoene desaturase (4,4'-diaponeurosporene-forming) (Staphylococcus aureus (strain Newman)) (UniProt O07855).
T1 sequence (whole entry): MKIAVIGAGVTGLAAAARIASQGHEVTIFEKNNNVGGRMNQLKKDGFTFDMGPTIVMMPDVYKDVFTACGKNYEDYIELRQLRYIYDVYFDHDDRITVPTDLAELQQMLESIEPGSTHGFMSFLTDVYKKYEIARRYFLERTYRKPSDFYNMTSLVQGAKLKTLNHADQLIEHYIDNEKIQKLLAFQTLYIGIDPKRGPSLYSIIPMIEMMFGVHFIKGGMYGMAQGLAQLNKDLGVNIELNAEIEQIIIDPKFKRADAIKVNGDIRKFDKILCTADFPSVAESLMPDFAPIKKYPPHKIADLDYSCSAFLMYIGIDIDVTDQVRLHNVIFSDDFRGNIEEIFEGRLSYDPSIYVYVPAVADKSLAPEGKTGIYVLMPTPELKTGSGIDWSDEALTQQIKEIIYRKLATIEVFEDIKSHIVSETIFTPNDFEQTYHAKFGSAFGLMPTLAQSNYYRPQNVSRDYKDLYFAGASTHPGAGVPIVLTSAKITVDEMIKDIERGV
As to the kind of experiment: Inhibition of diapophytoene desaturase in Staphylococcus aureus Newman assessed as 4,4'-diapophytoene formation by HPLC method. Particulars: Staphylococcus aureus subsp. aureus str. Newman.

Data set [2] concerns Staphylococcus aureus. As to the kind of experiment: Attenuation of Staphylococcus aureus Newman virulence in BALB/c mouse systemic infection model assessed as decrease in bacterial survival in kidney at 50 mg/kg, ip administered every 12 hrs for 108 hrs followed by bacterial challenge after first 12 hrs of compound dosing measured 5 days post infection. Type of data set: functional. The gist of the method:
(§1)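 Abscess model in female BALB/c mice, 6-8 weeks old. Dosed ip every 12 h for 108 h; retro-orbital challenge with 1 × 10^7 CFU Newman in 100 µL at 12 h. Sacrificed day 5. Kidneys and hearts homogenised in PBS plus 0.1% Triton X-100 and plated on TSA for CFU. n = 13; two-tailed Mann-Whitney.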

For data set [3], the system named is Staphylococcus aureus. As to the kind of experiment: Sensitization of methicillin-resistant Staphylococcus aureus USA300 LAC to H2O2-induced killing assessed as cell survival at 1 uM pre-incubated for 24 hrs before H2O2 exposure for 30 mins by serial dilution method (reference value: 15.83%). The data set is classed as functional.
Data set [4] can be described thus: Aqueous solubility of the compound in water after 24 hrs by HPLC method. The data set is classed as physicochemical. In short, it runs like this: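 Excess solid stirred in pure water for 24 h, then filtered. Filtrate analysed by HPLC (10 µL injection). Concentration read against a calibration curve of peak area versus concentration, built from methanol solutions at 50–800 µg/mL.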

Data set [5] relates to Staphylococcus aureus. As to the kind of experiment: Attenuation of methicillin-resistant Staphylococcus aureus Mu 50 virulence in BALB/c mouse systemic infection model assessed as decrease in bacterial survival in kidney at 200 mg/kg, ip administered every 12 hrs for 108 hrs followed by bacterial challenge after first 12 hrs of compound dosing measured 5 days post infection. The data set is classed as functional, Mu50. The gist of the method:
(§2)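 Female BALB/c mice, 6-8 weeks old. Dosed ip every 12 h for 108 h. Challenged with 100 µL at 12 h: 1.6 × 10^8 CFU Mu50 or 4 × 10^7 CFU USA400 MW2. Sacrificed 5 days post-infection. Livers and kidneys homogenised in PBS/0.1% Triton X-100, serially plated on TSA, CFU counted; two-tailed Mann-Whitney.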

The test system of data set [6] is Staphylococcus aureus. As to the kind of experiment: Attenuation of Staphylococcus aureus Newman virulence in BALB/c mouse lethal infection model assessed as mouse survival administered ip every 12 hrs for 108 hrs followed by 2 x 10^7 CFU bacterial challenge after first 12 hrs of compound dosing measured 8 days post challenge. Type of data set: functional. The gist of the method: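 Female BALB/c mice, 6-8 weeks old, kept specific pathogen-free. Dosed ip at 50 or 200 mg/kg every 12 h for 108 h (4.5 d). Challenged 12 h after the first dose with 2 × 10^7 CFU S. aureus Newman. Mortality followed; n = 15; log-rank test.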

Another data set relates to Trichophyton verrucosum. As to the kind of experiment: Antifungal activity against naftifine-sensitive Trichophyton verrucosum after 7 days by serial dilution method. Type of data set: functional. The gist of the method:
(§3)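 Broth serial dilution in 96-well plates per NCCLS recommendations. Medium: RPMI 1640 buffered with 0.165 M MOPS. Fungi were ATCC strains or clinical isolates.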

The subject of data set [7] is Staphylococcus aureus. As to the kind of experiment: Effect on methicillin-resistant Staphylococcus aureus USA300 LAC growth at 0.2 mM after overnight incubation by plate reader method. The data set is classed as organism-based. Conditions: 200 µM. In short, it runs like this:
(§4)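 DMSO stock (20 mM) diluted in TSB to final 0.2 or 0.05 mM, overlaid with paraffin, pre-warmed 4 h at 37 °C. Overnight cultures adjusted to OD600 ~1.0 and inoculated to final OD600 ≈ 0.05. DMSO-matched growth controls. Incubated overnight at 37 °C; OD600 read every 30 min.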

The test system of data set [8] is Staphylococcus aureus. As to the kind of experiment: Sensitization of Staphylococcus aureus Newman to human whole blood assessed as cell survival at 1 uM after 6 hrs by serial dilution method (reference value: 26.67%). Type of data set: functional.
Data set [9] concerns Staphylococcus aureus. As to the kind of experiment: Sensitization of methicillin-resistant Staphylococcus aureus Mu 50 to human whole blood assessed as cell survival at 1 uM after 6 hrs by serial dilution method (reference value: 16.11%). The data set is classed as functional. Particulars: Mu50, 6 h.
The subject of data set [10] is Staphylococcus aureus. As to the kind of experiment: Effect on methicillin-resistant Staphylococcus aureus USA400 MW2 growth at 0.05 mM after overnight incubation by plate reader method. Particulars: 50 µM. Type of data set: organism-based. The gist of the method: as §4
The test system of the next data set is Trichophyton rubrum. As to the kind of experiment: Antifungal activity against naftifine-sensitive Trichophyton rubrum after 7 days by serial dilution method. The data set is classed as functional. The gist of the method:
as §3

In data set [11] the test system is Trichophyton mentagrophytes. As to the kind of experiment: Antifungal activity against naftifine-sensitive Trichophyton mentagrophytes after 7 days by serial dilution method. The data set is classed as functional. In short, it runs like this: as §3
Data set [12] concerns Staphylococcus aureus. As to the kind of experiment: Sensitization of Staphylococcus aureus Newman to H2O2-induced killing assessed as cell survival at 1 uM pre-incubated for 24 hrs before H2O2 exposure for 30 mins by serial dilution method (reference value: 30.43%). The data set is classed as functional.
The subject of data set [13] is Staphylococcus aureus. As to the kind of experiment: Sensitization of methicillin-resistant Staphylococcus aureus USA300 LAC to human whole blood assessed as cell survival at 1 uM after 6 hrs by serial dilution method (reference value: 12.17%). The data set is classed as functional. Conditions: LAC USA300, 6 h.
The test system of data set [14] is Staphylococcus aureus. As to the kind of experiment: Effect on Staphylococcus aureus Newman growth at 0.2 mM after overnight incubation by plate reader method. The data set is classed as organism-based. Particulars: 200 µM. The gist of the method:
as §4

In data set [15] the test system is Staphylococcus aureus. As to the kind of experiment: Sensitization of methicillin-resistant Staphylococcus aureus Mu 50 to H2O2-induced killing assessed as cell survival at 1 uM pre-incubated for 24 hrs before H2O2 exposure for 30 mins by serial dilution method (reference value: 30.67%). The data set is classed as functional. Conditions: Mu50.
Data set [16] concerns Staphylococcus aureus. As to the kind of experiment: Sensitization of methicillin-resistant Staphylococcus aureus USA400 MW2 to H2O2-induced killing assessed as cell survival at 1 uM pre-incubated for 24 hrs before H2O2 exposure for 30 mins by serial dilution method (reference value: 14.17%). Type of data set: functional.
Data set [17] has as its system Staphylococcus aureus. As to the kind of experiment: Attenuation of Staphylococcus aureus Newman virulence in BALB/c mouse systemic infection model assessed as decrease in bacterial survival in heart at 50 mg/kg, ip administered every 12 hrs for 108 hrs followed by bacterial challenge after first 12 hrs of compound dosing measured 5 days post infection. Type of data set: functional. In short, it runs like this:
as §1

For data set [18], the system named is Staphylococcus aureus. As to the kind of experiment: Attenuation of methicillin-resistant Staphylococcus aureus Mu 50 virulence in BALB/c mouse systemic infection model assessed as decrease in bacterial survival in kidney at 50 mg/kg, ip administered every 12 hrs for 108 hrs followed by bacterial challenge after first 12 hrs of compound dosing measured 5 days post infection. Type of data set: functional, Mu50. The gist of the method:
as §2

SMILES strings stand for the structures. Active and inactive are the calls of the source. No cut-off for these calls is given here. Where only a bound is given, the exact number is not on record here.

Consider `COc1ccc(/C=C/CN(C)Cc2ccc3c(c2)CCCCC3)cc1.Cl`, for which the inhibition entry in data set [1] is “Active”. In addition, the Activity was 1.17 log10CFU with Staphylococcus aureus [2]; 2.27 log10CFU in the data set on Staphylococcus aureus [5]; “Non-toxic” in the data set with Staphylococcus aureus [7]; “Non-toxic” in the data set on Staphylococcus aureus [10]; “Non-toxic” in the data set on Staphylococcus aureus [14]; 1.62 log10CFU with Staphylococcus aureus [17]. Further, the Activity in the data set with Staphylococcus aureus [18] came to 0.99 log10CFU. In addition, the survival at 1 µM in the data set on Staphylococcus aureus [3] is 0.98%; with Staphylococcus aureus [8], 1.83%; with Staphylococcus aureus [9] it was 0.4%; in the data set with Staphylococcus aureus [12] it was 0.83%; in the data set with Staphylococcus aureus [13], 0.95%; in the data set on Staphylococcus aureus [15], 4.44%. The survival at 1 µM in the data set on Staphylococcus aureus [16] was determined as 0.96%. For the same compound, the concentration in solution in data set [4] (solubility at 24 h) came to 4240 µg/mL. Moreover, in the data set on Staphylococcus aureus [6], the Survival was over 60%. The “MIC=<80” value (with Trichophyton verrucosum; in the data set on Trichophyton rubrum; in [11]) was 8 µg/mL each time.
